In data set [1] the target is RAC-alpha serine/threonine-protein kinase (Homo sapiens) (UniProt P31749). As to the kind of experiment: Inhibition of AKT1 at 30 uM by microfluidic mobility shift assay. Put shortly:
(§1)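 Single-concentration screen, singlicate, 30 uM final (diluted from 1 mM DMSO solutions), fluorescently tagged peptide substrate appropriate to each kinase, ATP at apparent Km for each protein. Phosphorylated and unphosphorylated peptides separated electrophoretically; conversion is the phosphorylated peak area over the sum of both peaks. No-inhibitor and no-ATP controls; H89 reference on each plate.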

The target of data set [2] is Proto-oncogene tyrosine-protein kinase Src (Homo sapiens, UniProt P12931). Kind of data set: Inhibition of SRC at 30 uM by microfluidic mobility shift assay. An outline of the steps:
as §1

The target of data set [3] is Glycogen synthase kinase-3 beta (Homo sapiens) (UniProt P49841). As to the kind of experiment: Inhibition of GSK3B at 30 uM by microfluidic mobility shift assay. Put shortly: as §1
The target in data set [4] is Ribosomal protein S6 kinase alpha-1 (Homo sapiens) (UniProt Q15418). As to the kind of experiment: Inhibition of RSK1 at 30 uM by microfluidic mobility shift assay. Put shortly:
as §1

Data set [5] addresses Tyrosine-protein kinase Lyn (Homo sapiens, UniProt P07948). Kind of data set: Inhibition of LYN at 30 uM by microfluidic mobility shift assay. Put shortly: as §1
Data set [6] concerns the target T1, MAP kinase-activated protein kinase 5 (Homo sapiens) (UniProt Q8IW41).
T1 sequence (whole entry): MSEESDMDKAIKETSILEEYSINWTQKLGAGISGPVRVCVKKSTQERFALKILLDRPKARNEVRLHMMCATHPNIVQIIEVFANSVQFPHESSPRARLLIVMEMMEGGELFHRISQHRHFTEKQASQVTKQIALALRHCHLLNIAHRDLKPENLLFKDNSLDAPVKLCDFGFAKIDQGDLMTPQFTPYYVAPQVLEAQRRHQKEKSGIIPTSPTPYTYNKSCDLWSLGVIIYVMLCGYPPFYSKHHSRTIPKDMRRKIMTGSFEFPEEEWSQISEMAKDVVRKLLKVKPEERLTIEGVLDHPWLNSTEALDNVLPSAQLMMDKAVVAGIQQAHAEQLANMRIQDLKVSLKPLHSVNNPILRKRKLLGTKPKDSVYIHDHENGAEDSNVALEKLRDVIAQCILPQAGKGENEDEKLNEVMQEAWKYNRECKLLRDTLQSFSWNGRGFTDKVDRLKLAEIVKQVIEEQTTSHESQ
Kind of data set: Inhibition of PRAK1 at 30 uM by microfluidic mobility shift assay. Put shortly:
as §1

For data set [7], the target named is T2, Serine/threonine-protein kinase Chk1 (Homo sapiens) (UniProt O14757).
T2 sequence (whole entry): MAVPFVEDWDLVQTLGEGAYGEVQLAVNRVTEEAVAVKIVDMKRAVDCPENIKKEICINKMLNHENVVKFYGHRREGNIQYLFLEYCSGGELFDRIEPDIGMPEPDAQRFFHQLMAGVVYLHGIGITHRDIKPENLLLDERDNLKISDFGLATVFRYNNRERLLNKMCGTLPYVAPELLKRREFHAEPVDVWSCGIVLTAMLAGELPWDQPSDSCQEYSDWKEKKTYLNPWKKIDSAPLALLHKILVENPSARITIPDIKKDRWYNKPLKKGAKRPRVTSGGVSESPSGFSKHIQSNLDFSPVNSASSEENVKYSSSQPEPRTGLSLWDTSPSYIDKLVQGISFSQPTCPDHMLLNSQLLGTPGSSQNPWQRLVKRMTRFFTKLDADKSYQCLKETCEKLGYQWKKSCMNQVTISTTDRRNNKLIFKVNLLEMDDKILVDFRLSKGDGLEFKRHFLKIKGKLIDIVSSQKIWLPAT
As to the kind of experiment: Inhibition of CHK1 at 30 uM by microfluidic mobility shift assay. Put shortly: as §1

Data set [8] has as its target Mitogen-activated protein kinase 14 (Homo sapiens, UniProt Q16539). As to the kind of experiment: Inhibition of p38alpha at 30 uM by microfluidic mobility shift assay. An outline of the steps: as §1
For data set [9], the target named is Ribosomal protein S6 kinase alpha-5 (Homo sapiens) (UniProt O75582). Kind of data set: Inhibition of MSK1 at 30 uM by microfluidic mobility shift assay. Put shortly:
as §1

In data set [10] the target is Mitogen-activated protein kinase 3 (Homo sapiens) (UniProt P27361). As to the kind of experiment: Inhibition of ERK1 at 30 uM by microfluidic mobility shift assay. An outline of the steps:
as §1

Data set [11] concerns the target RAC-beta serine/threonine-protein kinase (Homo sapiens) (UniProt P31751). As to the kind of experiment: Inhibition of AKT2 at 30 uM by microfluidic mobility shift assay. Put shortly:
as §1

Data set [12] deals with Insulin receptor (Homo sapiens) (UniProt P06213). As to the kind of experiment: Inhibition of INSR at 30 uM by microfluidic mobility shift assay. An outline of the steps:
as §1

In data set [13] the target is T3, Protein kinase C zeta type (Homo sapiens) (UniProt Q05513).
T3 sequence (whole entry): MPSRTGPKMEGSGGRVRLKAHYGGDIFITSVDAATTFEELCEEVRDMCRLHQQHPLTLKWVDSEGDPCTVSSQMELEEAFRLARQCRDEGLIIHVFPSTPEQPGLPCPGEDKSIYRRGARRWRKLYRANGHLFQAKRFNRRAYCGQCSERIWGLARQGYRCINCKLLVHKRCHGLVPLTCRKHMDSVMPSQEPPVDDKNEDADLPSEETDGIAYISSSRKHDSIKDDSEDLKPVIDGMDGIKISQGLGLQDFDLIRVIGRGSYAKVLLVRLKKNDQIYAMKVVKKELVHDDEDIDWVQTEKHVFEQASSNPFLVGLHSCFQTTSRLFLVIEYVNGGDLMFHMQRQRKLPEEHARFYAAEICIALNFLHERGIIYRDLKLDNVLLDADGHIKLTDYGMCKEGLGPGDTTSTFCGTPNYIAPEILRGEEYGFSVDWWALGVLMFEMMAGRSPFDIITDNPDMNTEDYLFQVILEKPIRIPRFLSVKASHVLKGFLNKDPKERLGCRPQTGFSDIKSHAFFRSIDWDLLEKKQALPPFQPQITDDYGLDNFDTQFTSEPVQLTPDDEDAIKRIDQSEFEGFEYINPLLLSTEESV
Kind of data set: Inhibition of PKCz at 30 uM by microfluidic mobility shift assay. An outline of the steps:
as §1

Data set [14] addresses Tyrosine-protein kinase Fyn (Homo sapiens, UniProt P06241). As to the kind of experiment: Inhibition of FYN at 30 uM by microfluidic mobility shift assay. An outline of the steps:
as §1

Data set [15] concerns the target Serine/threonine-protein kinase Chk2 (Homo sapiens, UniProt O96017). Kind of data set: Inhibition of CHK2 at 30 uM by microfluidic mobility shift assay. An outline of the steps:
as §1

The target of data set [16] is Tyrosine-protein kinase ABL1 (Homo sapiens, UniProt P00519). Kind of data set: Inhibition of ABL at 30 uM by microfluidic mobility shift assay. An outline of the steps:
as §1

Data set [17] deals with T4, Aurora kinase A (Homo sapiens) (UniProt O14965).
T4 sequence (whole entry): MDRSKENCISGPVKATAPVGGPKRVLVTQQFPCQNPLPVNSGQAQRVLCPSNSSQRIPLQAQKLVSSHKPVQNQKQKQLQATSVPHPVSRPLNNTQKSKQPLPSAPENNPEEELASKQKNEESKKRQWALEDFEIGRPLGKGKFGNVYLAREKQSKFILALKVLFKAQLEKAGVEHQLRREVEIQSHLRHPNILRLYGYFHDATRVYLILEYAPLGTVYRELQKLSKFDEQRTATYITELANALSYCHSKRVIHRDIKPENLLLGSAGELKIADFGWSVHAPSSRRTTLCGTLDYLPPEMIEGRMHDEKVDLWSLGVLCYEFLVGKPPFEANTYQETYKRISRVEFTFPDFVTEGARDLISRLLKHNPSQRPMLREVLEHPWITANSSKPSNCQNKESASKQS
Kind of data set: Inhibition of AurA at 30 uM by microfluidic mobility shift assay. Put shortly: as §1

Data set [18] deals with Mitogen-activated protein kinase 1 (Homo sapiens) (UniProt P28482). As to the kind of experiment: Inhibition of ERK2 at 30 uM by microfluidic mobility shift assay. An outline of the steps:
as §1

Data set [19] deals with MAP kinase-activated protein kinase 2 (Homo sapiens, UniProt P49137). Kind of data set: Inhibition of MAPKAPK2 at 30 uM by microfluidic mobility shift assay. An outline of the steps:
as §1

Data set [20] deals with Tyrosine-protein kinase Lck (Homo sapiens, UniProt P06239). Kind of data set: Inhibition of LCK at 30 uM by microfluidic mobility shift assay. An outline of the steps:
as §1

Data set [21] in a line: Inhibition of PKA at 30 uM by microfluidic mobility shift assay. Put shortly: as §1
A short description of data set [22]: Aqueous solubility of the compound by HPLC analysis. The note with it: water. In kind it is physicochemical. An outline of the steps:
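Solubility determined by HPLC measurement of the concentration in saturated aqueous solutions of the compounds.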

Data set [23] concerns the target T5, Serine/threonine-protein kinase D2 (Homo sapiens) (UniProt Q9BZL6).
T5 sequence (whole entry): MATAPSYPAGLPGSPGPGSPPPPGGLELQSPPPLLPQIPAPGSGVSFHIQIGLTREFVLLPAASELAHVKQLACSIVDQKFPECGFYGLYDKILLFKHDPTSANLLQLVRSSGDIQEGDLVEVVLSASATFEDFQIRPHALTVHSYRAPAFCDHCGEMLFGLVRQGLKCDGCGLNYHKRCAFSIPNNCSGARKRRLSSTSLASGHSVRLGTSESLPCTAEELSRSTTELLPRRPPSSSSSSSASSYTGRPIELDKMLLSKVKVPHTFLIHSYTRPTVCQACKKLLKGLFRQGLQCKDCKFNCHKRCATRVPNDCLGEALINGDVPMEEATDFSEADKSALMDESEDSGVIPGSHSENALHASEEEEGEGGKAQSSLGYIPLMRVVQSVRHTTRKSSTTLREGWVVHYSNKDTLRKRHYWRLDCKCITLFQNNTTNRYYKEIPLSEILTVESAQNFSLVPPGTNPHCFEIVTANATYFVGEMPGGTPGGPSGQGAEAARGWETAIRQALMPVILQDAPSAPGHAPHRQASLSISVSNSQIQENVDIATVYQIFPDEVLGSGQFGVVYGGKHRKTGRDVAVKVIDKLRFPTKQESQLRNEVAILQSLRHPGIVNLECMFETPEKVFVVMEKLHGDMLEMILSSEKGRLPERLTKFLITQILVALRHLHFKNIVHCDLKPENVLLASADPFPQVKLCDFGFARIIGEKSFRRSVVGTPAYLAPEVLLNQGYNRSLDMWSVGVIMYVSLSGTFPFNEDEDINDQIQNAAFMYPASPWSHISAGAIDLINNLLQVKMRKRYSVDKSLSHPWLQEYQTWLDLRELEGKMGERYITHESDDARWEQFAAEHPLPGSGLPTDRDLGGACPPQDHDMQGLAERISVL
Kind of data set: Inhibition of PKD2 at 30 uM by microfluidic mobility shift assay. Put shortly: as §1

In brackets after ≈: the same amount, converted by molar mass.

Chain of RAC-beta serine/threonine-protein kinase (Homo sapiens) (P31751 whole entry): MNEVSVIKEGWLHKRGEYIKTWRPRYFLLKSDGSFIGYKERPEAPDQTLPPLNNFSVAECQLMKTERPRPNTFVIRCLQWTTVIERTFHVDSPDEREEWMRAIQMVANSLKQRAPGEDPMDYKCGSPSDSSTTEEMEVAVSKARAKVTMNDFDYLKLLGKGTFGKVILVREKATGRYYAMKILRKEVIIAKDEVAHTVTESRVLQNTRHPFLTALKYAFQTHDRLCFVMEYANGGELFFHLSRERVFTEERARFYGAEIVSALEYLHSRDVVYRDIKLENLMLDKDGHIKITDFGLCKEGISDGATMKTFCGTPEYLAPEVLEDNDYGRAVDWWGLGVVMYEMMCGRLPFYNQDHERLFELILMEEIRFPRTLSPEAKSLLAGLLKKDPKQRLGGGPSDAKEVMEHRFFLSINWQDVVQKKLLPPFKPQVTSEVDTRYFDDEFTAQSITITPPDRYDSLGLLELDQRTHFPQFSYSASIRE
Chain of Proto-oncogene tyrosine-protein kinase Src (P12931 2-536 limits assumed): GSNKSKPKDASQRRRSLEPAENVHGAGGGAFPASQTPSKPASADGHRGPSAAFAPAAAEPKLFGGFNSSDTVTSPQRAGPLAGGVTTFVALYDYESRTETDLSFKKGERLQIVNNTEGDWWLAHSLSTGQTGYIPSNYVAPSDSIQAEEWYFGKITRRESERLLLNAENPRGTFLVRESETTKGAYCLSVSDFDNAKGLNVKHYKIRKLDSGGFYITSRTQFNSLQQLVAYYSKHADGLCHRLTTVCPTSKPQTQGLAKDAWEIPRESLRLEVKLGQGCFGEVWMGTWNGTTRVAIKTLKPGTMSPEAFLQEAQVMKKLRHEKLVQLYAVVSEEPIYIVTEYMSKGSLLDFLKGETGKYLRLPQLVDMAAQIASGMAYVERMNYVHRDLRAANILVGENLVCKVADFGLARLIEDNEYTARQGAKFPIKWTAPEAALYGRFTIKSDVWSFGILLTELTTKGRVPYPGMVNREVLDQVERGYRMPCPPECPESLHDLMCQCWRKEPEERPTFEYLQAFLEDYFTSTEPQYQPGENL
Chain of Tyrosine-protein kinase ABL1 (P00519 whole entry): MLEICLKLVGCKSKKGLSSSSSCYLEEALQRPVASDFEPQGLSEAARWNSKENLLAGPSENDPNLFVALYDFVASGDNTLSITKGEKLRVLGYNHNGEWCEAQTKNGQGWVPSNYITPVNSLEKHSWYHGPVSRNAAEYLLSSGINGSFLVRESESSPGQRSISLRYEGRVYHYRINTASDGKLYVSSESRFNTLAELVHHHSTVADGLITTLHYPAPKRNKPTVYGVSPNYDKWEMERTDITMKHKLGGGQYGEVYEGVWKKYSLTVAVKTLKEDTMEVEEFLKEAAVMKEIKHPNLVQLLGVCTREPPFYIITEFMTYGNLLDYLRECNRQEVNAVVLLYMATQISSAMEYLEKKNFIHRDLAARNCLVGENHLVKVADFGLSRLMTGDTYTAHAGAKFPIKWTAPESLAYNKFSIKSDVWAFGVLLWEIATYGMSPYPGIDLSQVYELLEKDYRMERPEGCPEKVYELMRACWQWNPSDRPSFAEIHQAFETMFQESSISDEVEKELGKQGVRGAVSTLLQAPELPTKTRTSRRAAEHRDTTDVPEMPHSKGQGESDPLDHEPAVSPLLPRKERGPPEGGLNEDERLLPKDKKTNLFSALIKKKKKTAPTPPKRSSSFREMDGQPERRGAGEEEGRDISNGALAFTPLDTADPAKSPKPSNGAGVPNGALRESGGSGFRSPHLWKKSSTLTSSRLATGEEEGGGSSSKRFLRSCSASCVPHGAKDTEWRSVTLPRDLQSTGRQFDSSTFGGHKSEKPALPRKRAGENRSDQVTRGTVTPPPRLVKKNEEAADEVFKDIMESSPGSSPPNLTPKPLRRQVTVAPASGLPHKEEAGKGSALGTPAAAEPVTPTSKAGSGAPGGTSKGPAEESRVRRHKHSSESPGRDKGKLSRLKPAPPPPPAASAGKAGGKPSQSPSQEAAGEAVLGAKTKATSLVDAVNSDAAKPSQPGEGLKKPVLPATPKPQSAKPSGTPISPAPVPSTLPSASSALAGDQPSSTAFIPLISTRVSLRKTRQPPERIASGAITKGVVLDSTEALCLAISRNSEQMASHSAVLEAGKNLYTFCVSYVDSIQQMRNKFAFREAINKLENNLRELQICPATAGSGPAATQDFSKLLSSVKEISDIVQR
Chain of Serine/threonine-protein kinase Chk2 (O96017 whole entry): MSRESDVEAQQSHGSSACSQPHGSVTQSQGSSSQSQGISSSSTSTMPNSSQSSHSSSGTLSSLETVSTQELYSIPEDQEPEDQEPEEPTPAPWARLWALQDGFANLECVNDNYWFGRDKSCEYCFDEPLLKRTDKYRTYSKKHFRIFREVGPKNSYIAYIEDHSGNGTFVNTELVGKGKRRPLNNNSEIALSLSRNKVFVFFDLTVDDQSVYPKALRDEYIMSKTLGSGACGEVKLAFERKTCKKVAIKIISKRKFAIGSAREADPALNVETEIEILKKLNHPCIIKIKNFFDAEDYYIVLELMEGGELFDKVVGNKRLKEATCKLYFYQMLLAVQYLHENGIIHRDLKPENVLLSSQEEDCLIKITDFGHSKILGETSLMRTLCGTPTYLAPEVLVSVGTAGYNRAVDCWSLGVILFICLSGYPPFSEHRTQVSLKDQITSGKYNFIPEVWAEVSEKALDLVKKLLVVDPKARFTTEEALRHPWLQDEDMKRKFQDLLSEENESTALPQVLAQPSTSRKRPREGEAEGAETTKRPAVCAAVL
Chain of RAC-alpha serine/threonine-protein kinase (Homo sapiens) (P31749 whole entry): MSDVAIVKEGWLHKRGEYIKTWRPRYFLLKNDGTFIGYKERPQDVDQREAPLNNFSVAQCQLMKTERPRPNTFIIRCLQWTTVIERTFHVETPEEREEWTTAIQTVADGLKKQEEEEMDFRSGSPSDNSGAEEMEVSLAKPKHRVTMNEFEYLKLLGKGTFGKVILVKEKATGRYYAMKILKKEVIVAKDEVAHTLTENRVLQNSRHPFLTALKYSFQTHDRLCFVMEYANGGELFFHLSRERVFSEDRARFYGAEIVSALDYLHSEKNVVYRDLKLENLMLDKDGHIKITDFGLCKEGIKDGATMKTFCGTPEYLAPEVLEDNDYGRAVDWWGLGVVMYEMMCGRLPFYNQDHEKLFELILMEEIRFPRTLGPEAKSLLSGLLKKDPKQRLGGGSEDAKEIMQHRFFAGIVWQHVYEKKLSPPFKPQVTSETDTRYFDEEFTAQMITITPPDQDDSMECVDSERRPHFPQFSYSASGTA
Chain of Tyrosine-protein kinase Lyn (P07948 2-512 limits assumed): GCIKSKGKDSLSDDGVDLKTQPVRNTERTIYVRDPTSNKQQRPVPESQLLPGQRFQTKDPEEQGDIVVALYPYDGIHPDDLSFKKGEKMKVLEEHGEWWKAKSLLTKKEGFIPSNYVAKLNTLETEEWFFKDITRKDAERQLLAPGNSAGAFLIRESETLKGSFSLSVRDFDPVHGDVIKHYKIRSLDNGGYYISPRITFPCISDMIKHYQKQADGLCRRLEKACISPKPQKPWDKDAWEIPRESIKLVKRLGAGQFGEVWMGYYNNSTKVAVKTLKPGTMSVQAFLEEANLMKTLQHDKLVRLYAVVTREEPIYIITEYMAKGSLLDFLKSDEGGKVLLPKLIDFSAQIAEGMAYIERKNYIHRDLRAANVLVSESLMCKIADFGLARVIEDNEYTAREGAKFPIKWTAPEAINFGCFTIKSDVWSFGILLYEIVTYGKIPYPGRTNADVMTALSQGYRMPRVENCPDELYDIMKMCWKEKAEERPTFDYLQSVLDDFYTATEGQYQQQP
Chain of Mitogen-activated protein kinase 1 (Homo sapiens) (P28482 whole entry): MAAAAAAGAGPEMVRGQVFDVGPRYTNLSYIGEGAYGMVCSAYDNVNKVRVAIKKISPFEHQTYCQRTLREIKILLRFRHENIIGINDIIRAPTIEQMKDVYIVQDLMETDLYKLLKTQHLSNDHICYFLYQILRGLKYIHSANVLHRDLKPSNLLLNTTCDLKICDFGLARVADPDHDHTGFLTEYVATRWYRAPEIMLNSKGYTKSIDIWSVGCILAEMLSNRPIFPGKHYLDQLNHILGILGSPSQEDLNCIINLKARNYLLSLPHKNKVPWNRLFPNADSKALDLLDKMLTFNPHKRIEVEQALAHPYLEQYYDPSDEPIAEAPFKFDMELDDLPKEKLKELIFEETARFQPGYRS
Chain of Tyrosine-protein kinase Fyn (P06241 2-537 limits assumed): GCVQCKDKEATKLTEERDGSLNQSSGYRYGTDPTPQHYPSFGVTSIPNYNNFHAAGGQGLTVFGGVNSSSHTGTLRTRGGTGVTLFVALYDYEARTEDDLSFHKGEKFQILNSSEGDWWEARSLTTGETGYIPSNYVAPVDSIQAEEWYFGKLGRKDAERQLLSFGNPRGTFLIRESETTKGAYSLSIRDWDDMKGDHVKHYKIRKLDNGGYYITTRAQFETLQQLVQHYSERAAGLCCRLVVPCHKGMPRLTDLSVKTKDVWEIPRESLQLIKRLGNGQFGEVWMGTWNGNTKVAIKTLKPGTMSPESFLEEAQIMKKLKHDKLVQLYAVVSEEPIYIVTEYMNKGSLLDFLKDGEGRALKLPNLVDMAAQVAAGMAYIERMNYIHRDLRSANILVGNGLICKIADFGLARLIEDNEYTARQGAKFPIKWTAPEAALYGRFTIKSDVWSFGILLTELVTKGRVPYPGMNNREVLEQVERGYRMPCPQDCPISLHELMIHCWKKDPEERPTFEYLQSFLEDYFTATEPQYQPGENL
Chain of MAP kinase-activated protein kinase 2 (P49137 whole entry, looked up): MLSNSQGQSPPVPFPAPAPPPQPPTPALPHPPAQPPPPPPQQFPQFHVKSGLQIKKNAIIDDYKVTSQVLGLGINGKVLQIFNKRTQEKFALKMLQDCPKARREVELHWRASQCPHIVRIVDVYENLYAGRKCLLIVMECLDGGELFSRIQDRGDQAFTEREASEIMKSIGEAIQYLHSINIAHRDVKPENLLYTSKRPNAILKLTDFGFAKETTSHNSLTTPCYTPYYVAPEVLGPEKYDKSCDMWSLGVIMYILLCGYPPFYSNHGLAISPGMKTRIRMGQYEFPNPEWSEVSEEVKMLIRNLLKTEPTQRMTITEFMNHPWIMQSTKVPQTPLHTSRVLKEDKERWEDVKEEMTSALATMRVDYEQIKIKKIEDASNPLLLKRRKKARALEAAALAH

Take `CC(C)(C)c1cc2[nH]nc(N)c2c(=O)[nH]1`: the inhibition – broadly, the relative decrease from the control value, in per cent – in data set [1] was found to be 3%; in [2], 58%; in data set [3] it was 41%; in data set [4] it was 22%; in [5], 40%; in [6] it was 1%. For the same molecule, the inhibition in data set [7] amounted to 12%; in data set [8], 3%; in data set [9], 65%; in [10] it was 12%; in [11] it was 4%; in data set [12] it was 14%. Moreover, the inhibition was -9% in data set [13]; 48% in data set [14]; 21% in data set [15]; 14% in data set [16]; 34% in data set [17]; 4% in data set [18]. For the same molecule, the inhibition worked out at 39% in data set [19], 40% in [20] and 75% in data set [21].
Turning to `Nc1n[nH]c2cc(C3CCNCC3)[nH]c(=O)c12`, the solubility (in general, the dissolved amount per volume that the medium holds) in data set [22] came to 2340 µg/mL (≈ 10 mM).
`Nc1n[nH]c2cc(-c3ccccc3)[nH]c(=O)c12` yielded a solubility in [22] of 24 µg/mL (≈ 0.106 mM).
In turn, `Cc1cc2c(c(N)nn2C)c(N2CCN(C)CC2)n1` displayed a solubility in data set [22] of 1160 µg/mL (≈ 4.47 mM).
In data set [22], `Nc1c2c(=O)[nH]c(C3CCNCC3)cc2nn1-c1ccccc1` displayed a solubility of 1430 µg/mL (≈ 4.61 mM).
On to `Cc1cc2c(cn1)c(N)nn2C`, for which the inhibition in [1] was 0%; in [2], 3%; in data set [3], 6%; in [4], 1%; in data set [5], 1%; in data set [6], 9%. Further, the inhibition in data set [7] is 10%; in data set [8], 2%; in [9], -2%; in data set [10], 6%; in [11] it was -2%; in [12], -3%. For the same molecule, the inhibition in data set [14] was 2%; in data set [15] it was 3%; in data set [23] it was -3%; in data set [16] it was 2%; in data set [17] it was 3%; in data set [18], 2%. For the same molecule, the inhibition in data set [19] is -2%; in data set [20], 4%; in data set [21], 1%.
Molecule `Cc1[nH]c(=O)c2c(N)nn(C)c2c1-c1ccccc1` yielded a solubility in [22] of 2 µg/mL (≈ 0.00786 mM).
`Cn1nc(N)c2c(=O)[nH]c(C3CCNCC3)cc21` yielded a solubility in [22] greater than 15000 µg/mL.
For the molecule `Cc1cc2nc(-c3ccccc3)nc(N)c2c(=O)[nH]1`, the inhibition in data set [1] was determined as 7%; in [2], 40%; in data set [3] it was 86%; in data set [4], 14%; in data set [5], 23%; in data set [6] it was 5%. In addition, the inhibition came out at 3% in data set [7]; 7% in data set [8]; 15% in data set [9]; 10% in [10]; 2% in data set [11]; 5% in [12]. The inhibition in [14] turned out to be 32%; in [15] it was 4%; in [23] it was 5%; in [16], 39%; in data set [17], 34%; in data set [18] it was 11%. The inhibition in data set [19] was determined as 22%; in [20] it was 45%; in [21], 50%.
Turning to `O=C1Nc2ccccc2/C1=C1/Nc2ccccc2C1=O` [INDIRUBIN], the solubility in data set [22] is less than 1 µg/mL.
